Compound activity deposited in PubChem BioAssay by several laboratories.
This is a sample that favours compounds with a hit; in the whole collection about 1.9% have one here.
PG9 Ab binder – binds the HIV-1 gp120 antibody PG9; TR-FRET gp120-PG9 antibody binding; hit rate 0.43% among 360,000; AID 624416; inhibition, % at 6.7 µM; in the data active = inhibition above about 8.5%
NR2E3 ag-1 – NR2E3 (human) agonism; Q9Y5X4; GST-NR2E3/biotin-RetCOR TR-FRET, 1536-well; inhibition of corepressor binding, % at 4.78 µM; hit rate 0.12% among 320,000; AID 2300;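 active = percent inhibition above the cutoff of mean plus 3 SD of all tested compounds, set per screening campaign, cut at about 20% in these data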;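 note: 0% = DMSO wells and 100% = biotin wells as full block of FRET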
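system = GST-tagged NR2E3 plus biotinylated RetCOR corepressor | input = 1.35 nM GST-NR2E3 | also added = 7 nM biotin-RetCOR | schedule = 5 h incubation at 4 °C | measured by = TR-FRET with europium anti-GST and streptavidin-D2, 340 nm excitation | read-out = percent loss of FRET ratio relative to control wells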
MT1-MMP act inh – blocks activation of human MT1-MMP | HT1080 RFP-PRO-GFP cells, GFP/RFP ratio fluorescence, overnight; percent of plate control window, DMSO zero | GFP/RFP ratio change, % at 20 µM | hit rate 0.061% among 360,000 | AID 651647;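 active = GFP/RFP ratio change of at least 30% with cell ATP level not reduced by more than half and red fluorescence within 50% of control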
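Assay system – RFP-PRO-GFP reporter HT1080 cells · Compound dosing – single dose of 20 µM compound, 1% DMSO final · Incubation – overnight compound exposure at 37 °C · Measure – GFP/RFP fluorescence ratio · Benchmarks – DMSO wells and RFP-L50D-GFP cells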
SKN-1 block – blocks SKN-1 activity in C. elegans. hit rate 0.49% among 360,000. C. elegans VP596 Pgst-4::GFP/RFP ratio, acrylamide-induced, 24 h. inhibition, % at 21.8 µM;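 active = interference check ratio from 0.5 to 1.5 plus GFP to RFP signal ratio inhibition reaching or exceeding a fixed threshold, cut at about 30% in these data, passing the limit was not always enough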
NR2E3 ag-2 – activates human NR2E3 receptor; inhibition of corepressor binding, % at 3.98 µM; hit rate 0.35% among 360,000; Q9Y5X4; CHO-S Gal4-NCOR/VP16-NR2E3 two-hybrid, luciferase;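 active = inhibition above the mean of all tested compounds plus 3 SD, cut at about 70% in these data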;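 note: 0% = DMSO with NR2E3 transfected cells and 100% = cells lacking NR2E3 construct; higher means lower luciferase signal from less NR2E3 corepressor binding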
NR1D1 modulator – Rev-erb alpha (human) modulation; P20393; hit rate 0.79% among 370,000; Rev-erbα–FITC-DNA binding, fluorescence polarization, 90 min; AID 1259318; activity, % at 10 µM;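 active = activity above about 14%, limit read from the data; passing the limit was not always enough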;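 note: 0% = DMSO wells with 35 nM protein and 100% = DMSO wells with 750 nM protein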
Target sequence (P20393 whole entry, looked up): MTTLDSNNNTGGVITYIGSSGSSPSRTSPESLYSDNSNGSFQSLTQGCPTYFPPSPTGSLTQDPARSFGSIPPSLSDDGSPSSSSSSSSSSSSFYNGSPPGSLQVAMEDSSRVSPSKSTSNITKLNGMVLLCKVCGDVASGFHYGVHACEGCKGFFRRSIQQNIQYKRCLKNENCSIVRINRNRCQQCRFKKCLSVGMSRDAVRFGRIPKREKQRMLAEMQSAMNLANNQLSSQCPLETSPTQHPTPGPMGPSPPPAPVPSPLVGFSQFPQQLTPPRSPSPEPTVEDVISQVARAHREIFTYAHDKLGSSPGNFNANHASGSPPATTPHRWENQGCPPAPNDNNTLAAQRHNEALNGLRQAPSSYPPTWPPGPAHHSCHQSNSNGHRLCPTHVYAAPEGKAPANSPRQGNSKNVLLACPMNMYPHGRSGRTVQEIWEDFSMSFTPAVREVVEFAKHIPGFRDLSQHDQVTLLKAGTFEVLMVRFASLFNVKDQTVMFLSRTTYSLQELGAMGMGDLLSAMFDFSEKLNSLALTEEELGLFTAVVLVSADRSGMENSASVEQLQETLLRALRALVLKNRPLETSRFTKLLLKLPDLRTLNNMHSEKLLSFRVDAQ
NR1D1 mod conf – confirmation of modulators of human Rev-erb alpha DNA binding. shares compounds with NR1D1 modulator. Rev-erb alpha FITC-DNA binding, fluorescence polarization, 90 min. activation, % at 25 µM. hit rate 61% among 3,000. AID 1259319;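 active = activation at or above a set limit, or at least 3 SD above the negative control mean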;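 note: 0% = 35 nM protein with DMSO and 100% = 750 nM protein high control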
RORg counter – affects RORgamma DNA binding in a Rev-erb alpha counter-screen. shares compounds with NR1D1 modulator. purified RORgamma protein-FITC-DNA binding, fluorescence polarization. IC50, µM. hit rate 8% among 910;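 active = Compounds whose fitted half-maximal concentration for disrupting protein-DNA binding is below 10 micromolar; the record names Rev-erb in its text, so the target is in doubt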
* = called active by the depositor; x = no result shown.

SMILES	PG9 Ab binder	NR2E3 ag-1	MT1-MMP act inh	SKN-1 block	NR2E3 ag-2	NR1D1 modulator	NR1D1 mod conf	others
COCCCn1c(=O)c2ccccc2n(Cc2ccc(C)cc2)c1=O	0	6	-4	16	-9	-3	x
COC(=O)C1=C(C)N(Cc2ccccc2C(F)(F)F)C(=NCc2ccc(C(F)(F)F)cc2)NC1c1cccc(F)c1 (stereo unspecified)	0	x	x	x	x	3	x
O=C1CCCC2=C1C1(CCCC1)N=C(Nc1nc3cc(Br)ccc3o1)N2	x	x	x	x	x	13	x
COc1cccc(-c2nc(CS(=O)(=O)CC(=O)NCCCc3ccccc3)c(C)o2)c1	4	-1	-1	9	14	60*	37*	RORg counter=>40
Cc1cccc(CCNc2nc3ccccc3n3nnnc23)c1	0	1	11	15	-36	44*	15
CCc1ccc([C@@H]2C[C@H]3CN(Cc4ccccc4OC)C(=O)[C@]34CCCN24)cc1	-2	0	-12	-6	-30	53*	3
Cc1cc2cc3c(cc2nc1SCC(=O)Nc1ccccc1)CCC3	-1	0	3	6	3	33*	15
COc1ccc(-c2cc(C(=O)Nc3cccnc3Cl)no2)cc1OC	0	2	5	-15	1	39*	35*	RORg counter=>40
CCOC(=O)c1nn2c(C(F)(F)F)cc(-c3ccc(OC)cc3)nc2c1Br	-1	1	-4	13	-10	41*	5
Cn1c(SCC(=O)c2ccc3c(c2)NC(=O)CO3)nc2ccccc21	8	-9	3	3	-17	36*	24*
O=C(Nc1ccccc1C(F)(F)F)OCCN1C(=O)CCC12CCC(c1ccccc1)CC2 (stereo unspecified)	x	x	x	x	x	26*	28*	RORg counter=>40
Cc1cc(NC(=O)c2ccc(Cn3nc(C)c(Br)c3C)o2)no1	2	8	5	7	0	-1	x
CCN(CC)CCN1C(=O)C(=O)/C(=C(/O)c2cccc(OC)c2)C1c1ccccn1 (stereo unspecified)	0	-1	3	11	-35	2	x
COc1ccc(CNC(=O)c2c(O)c3cc(OC)c(OC)cc3[nH]c2=O)cc1OC	1	x	1	9	4	12	x
CCOC(=O)[C@]12CCCCC/C=C\1N(CCc1ccc(Cl)cc1)C(=O)[C@H]2CC(=O)N1CCCCC1	x	x	x	x	x	7	x
O=C(COc1nnnc2ccccc12)N1CCCc2ccccc21	0	3	9	3	10	0	x
O=C(Nc1cccc(Br)c1)c1cc(S(=O)(=O)N2CCOCC2)cs1	-1	0	4	-1	-5	30*	5
C[C@@H]1CN([C@H](C)CO)C(=O)c2c(c3ccccc3n2C)-c2ccccc2CO[C@@H]1CN(C)C(=O)CCN(C)C	1	x	x	x	x	5	x
CSc1nnc2c3ccccc3n(Cc3ccccc3)c2n1	1	2	-7	0	-1	22*	24*
CCCCOc1ccc(-c2c(C#N)c(N)nc(SCC(N)=O)c2C#N)cc1	-2	6	7	6	6	-2	x
N#CCC1(O)C(=O)Nc2ccccc21 (stereo unspecified)	0	x	x	x	x	-4	x
CCc1nnc(NC(=O)C2CCN(c3ncnc4sc(C)c(C)c34)CC2)s1	-1	4	-4	6	6	35*	6
O=C(NC1CCCCCC1)c1cc2ccccc2oc1=O	-3	3	-1	-3	4	0	x
COc1cc2c(Nc3ccc(Br)cc3F)ncnc2cc1OCC1CCN(C)CC1	x	x	x	x	x	5	x
CC1(C)S[C@@H]2[C@@H](N3C(=O)[C@@H](c4ccccc4)NC3(C)C)C(=O)N2[C@H]1C(=O)O	x	x	x	x	x	-6	x
SMILES	PG9 Ab binder	NR2E3 ag-1	MT1-MMP act inh	SKN-1 block	NR2E3 ag-2	NR1D1 modulator	NR1D1 mod conf	others
COC(=O)c1c(NC(=O)Cc2cccs2)sc2c1CCC(C)C2 (stereo unspecified)	1	1	-7	3	-15	0	x
Cn1nc(C(C)(C)C)cc1C(=O)NCC1CCN(C(=O)C(=O)c2cc3ccccc3o2)CC1	0	x	x	x	x	-4	x
O=C(CSc1nc2ccccc2nc1N1CCCCC1)NCc1ccc(Cl)cc1Cl	x	x	x	x	x	47*	41*	RORg counter=>40
CSc1ccccc1-c1nnc(-c2ccc(Cl)c(Cl)c2)o1	0	2	1	13	-25	47*	51*	RORg counter=>40
CCCCNc1cccc2c1S(=O)(=O)N[C@H](Cc1ccccc1)CO2	-1	x	x	x	x	-2	x
O=C(Nc1nnc(-c2ccc(F)cc2)s1)C1CCN(S(=O)(=O)c2ccc(Cl)cc2)CC1	-1	2	5	6	-6	121*	14
Cc1ccc(S(=O)(=O)N(C)C)cc1NC(=O)C(C)NC(C)c1cccs1 (stereo unspecified)	2	1	5	4	9	1	x
CCCn1c(N)c(C(=O)CSc2nc(C)cs2)c(=O)[nH]c1=O	1	-5	2	-2	-5	-7	x
Cc1nn(-c2ccccc2)c2sc(C(=O)N3CCN(S(=O)(=O)c4ccc(Br)s4)CC3)cc12	x	x	x	x	x	14	x
O=C1c2ccccc2C(=O)N1CCC#Cc1ccc2cc(CCCO)oc(=O)c2c1	1	x	4	-9	29	16*	0
COC(=O)[C@]1(C)CCC[C@@]2(C)C3CC[C@@]4(C)C[C@]3(CCC21)CC4=NO (stereo partly specified)	0	4	5	2	-3	17*	11
C=C(C)CSc1nc(N)c2c(C)c(C)sc2n1	1	5	4	24	-26	26*	26*
O=C(Nc1cc(S(=O)(=O)N2CCOCC2)ccc1N1CCCCC1)c1cc(-c2ccccn2)nc2ccccc12	-1	0	0	-5	17	25*	2
COc1ccc(-c2oc(=O)c3cc(OC)c(OC)cc3c2-c2ccc3c(c2)OCO3)cc1	-1	x	3	17	-3	-4	x
Cc1cc(N2CCNC[C@@H]2C)ccc1N1C[C@@H](C)O[C@@H](C)C1	-1	x	x	x	x	-3	x
COC(=O)C1=C(C)N(Cc2ccccc2C(F)(F)F)C(=NCc2cc(OC)c(OC)c(OC)c2)NC1c1ccccc1 (stereo unspecified)	0	x	x	x	x	1	x
CCOC(=O)CSc1nc(N)c(C#N)c(-c2cccs2)c1C#N	0	3	3	3	21	16*	21*
